Sampled rows, rich in hits. Any-hit rate of the full collection: about 2.3%.
PAX8 inh HTS: PAX8 transcriptional activity inhibition; RMG-I TPO-luciferase reporter, SteadyGlo, 24 h; inhibition, % at 12.6 µM; 1.2% of 360,000 active; AID 652154;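 active = mean replicate inhibition at least 60% with every replicate also reaching 60%; inconclusive = only one of the two criteria is met; inactive = mean below 60% and not all replicates reaching 60%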;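 also: luciferase light reporting Pax8 driven TPO promoter activity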
PGC1a acetyl inh: PGC1a acetylation modulation, inhibitor mode. inhibition, % at 15.6 µM. AID 651687. U2OS PGC1a acetylation, AlphaScreen anti-acetyl-lysine; with virally co-expressed GCN5 acetyltransferase. 0.17% of 350,000 active;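 active = every replicate shows inhibition of at least 40%; inconclusive = mean inhibition at least 40% but some replicate below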
EWS-Fli inh: inhibitors of EWS/Fli oncoprotein transcriptional activity; A673 NR0B1-luciferase reporter, viability-normalised; inhibition, % at 12.6 µM; 0.67% of 350,000 active; AID 651661;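 active = mean inhibition of at least 50% after viability correction, with every replicate also passing that limit; inconclusive = mean reaches 50% but only one of two replicates passes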;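 also: firefly luciferase signal divided by Alamar Blue viability fluorescence both relative to DMSO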
HIV Env fusion: inhibitors of HIV Env-mediated cell fusion. 1.1% of 360,000 active. AID 651610. inhibition, % at 12.3 µM. HeLa-JRFL Env/CEM21 cell fusion, luciferase;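 active = mean replicate inhibition score of at least 50 and every replicate individually at or above 50; inconclusive = only one of the two criteria met; inactive = mean below 50 and not all replicates reaching 50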
FN deposition inh: fibronectin deposition inhibition. AH1F fibroblasts, Alexa488-fibronectin deposition fluorescence, overnight. inhibition, % at 12.6 µM. 0.086% of 350,000 active. AID 743247;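 active = mean inhibition across replicates of 30% or more, regardless of how many single replicates reach that level; inconclusive = mean under 30% yet at least half of replicates reach 30%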
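Assay system: AH1F fibroblast monolayer, labelled fibronectin deposition. Amount: 10000 cells per well. Also added: labelled fibronectin 24 nM. Compound: single-point pinned compound. Incubation: cell attachment 1 h, compound and FN exposure overnight. Detection: fluorescence after three HBSS washes, excitation 485 nm, emission 525 nm. Read-out: inhibition of fibronectin deposition signal.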
CFTR F508del cor: correctors of CFTR F508del function in bronchial epithelial cells | CFBE cells, YFP halide quenching; stimulated with forskolin plus potentiator P3; % fluorescence drop versus neutral controls | activity (quench increase), % at 7.58 µM | 0.36% of 350,000 active | AID 720511;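 active = mean added fluorescence quench of at least 8% versus neutral control, with both replicates also reaching 8%; inconclusive = only one of the mean or replicate conditions met; inactive = mean below 8% and not both replicates reaching 8%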;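 also: cells transiently co-express mutant CFTR-F508del with the halide-sensitive YFP; corrector assay measuring rescue of mutant channel to the surface after 24 h compound exposure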
Of the large screens only hits and unclear results are named; the others gave an inactive call; ! = not active in a repeat; [ ] = another dose, or the depositor's remark.

C[C@@H]1CCCCO[C@@H](CN(C)CC2CCCCC2)[C@H](C)CN([C@@H](C)CO)C(=O)c2cc(NC(=O)Nc3cccc4ccccc34)ccc2O1	EWS-Fli inh 93.8 (no result: FN deposition inh)
COc1ccc(OC)c(C(c2c(C)[nH][nH]c2=O)c2c(C)[nH][nH]c2=O)c1	none
CCCCCCCCCC(=O)OCC(O)CO (stereo not drawn)	CFTR F508del cor 8.2
C[C@@H]1CN([C@H](C)CO)C(=O)c2cc(NC(=O)Nc3ccc(F)cc3)ccc2O[C@@H](C)CCCCO[C@H]1CN(C)S(=O)(=O)c1ccc(Cl)cc1	PAX8 inh HTS 76
C[C@@H]1CN([C@H](C)CO)C(=O)c2cc(NC(=O)Cc3ccccc3)ccc2O[C@H]1CN(C)S(C)(=O)=O	none
CN1c2ccccc2N(C)C1(C)c1ccccc1	PAX8 inh HTS 91.6 (no result: PGC1a acetyl inh, CFTR F508del cor)
CCC(=O)N1C[C@H](C)[C@H](OC)CN(C)C(=O)c2ccc(NC(=O)c3cc(C)on3)cc2OC[C@H]1C	none
COc1ccc(NC(=O)Nc2ccc3c(c2)C(=O)N([C@@H](C)CO)C[C@H](C)[C@H](CN(C)S(=O)(=O)c2ccc(OC)cc2)O3)cc1	HIV Env fusion 83[16.7 µM] (no result: FN deposition inh)
O=C(c1ccccc1)N1CCC(c2nc(-c3ccc(S(=O)(=O)NCC4CCCO4)cc3)no2)CC1 (stereo not drawn)	HIV Env fusion 87 (no result: PAX8 inh HTS, PGC1a acetyl inh, EWS-Fli inh, CFTR F508del cor)
COc1ccc(S(=O)(=O)N(C)C[C@@H]2Oc3cc(C4=CCCC4)ccc3S(=O)(=O)N([C@H](C)CO)C[C@H]2C)cc1	none (no result: PAX8 inh HTS)
O=C(c1[nH]ncc1-c1ccccc1)C1CO1 (stereo not drawn)	none
COc1ccc(S(=O)(=O)N(C)C[C@@H]2Oc3ccc(NC(=O)Nc4ccc5c(c4)OCO5)cc3C(=O)N([C@H](C)CO)C[C@@H]2C)cc1	HIV Env fusion 76[16.7 µM] (no result: PAX8 inh HTS)
CC(NC(=O)/C(C#N)=C/c1ccc([N+](=O)[O-])o1)c1ccccc1 (stereo not drawn)	EWS-Fli inh 69 (no result: PGC1a acetyl inh)
COc1ccc(S(=O)(=O)Nc2ccc3c(c2)C(=O)N([C@H](C)CO)C[C@@H](C)[C@@H](CN(C)Cc2ccc(C(F)(F)F)cc2)O3)cc1	CFTR F508del cor 9.2 (no result: PAX8 inh HTS, HIV Env fusion, FN deposition inh)
C[C@@H]1CCCCO[C@@H](CN(C)C(=O)Nc2ccccc2)[C@H](C)CN([C@@H](C)CO)C(=O)c2cc(NS(=O)(=O)c3ccc(Cl)cc3)ccc2O1	none
COc1ccc(NC(=O)N(C)C[C@@H]2OCCCC[C@@H](C)Oc3ccc(NS(=O)(=O)c4c(C)noc4C)cc3C(=O)N([C@H](C)CO)C[C@H]2C)cc1	none (no result: FN deposition inh)
Cc1noc(C)c1S(=O)(=O)Nc1ccc2c(c1)C(=O)N([C@@H](C)CO)C[C@@H](C)[C@@H](CN(C)Cc1ccc(C(F)(F)F)cc1)OCCCC[C@H](C)O2	PAX8 inh HTS 68 (no result: EWS-Fli inh, FN deposition inh)
Nc1nnnn1/N=C/C(Br)=C/c1ccccc1	PAX8 inh HTS 93 (no result: EWS-Fli inh, CFTR F508del cor)
CCCCCCCCN1C(=O)[C@@H](CC(=O)NCc2cccs2)C[C@@]2(C(=O)OC)C1=C[C@H](C(C)(C)C)O[C@@H]2C	HIV Env fusion inconclusive (no result: PGC1a acetyl inh)
COc1cccc(C#Cc2ccc([C@@H]3[C@@H](CO)N(C(=O)c4ccccn4)[C@H]3C#N)cc2)c1	none (no result: HIV Env fusion)
Cc1cccc(N2C(=O)N3[C@H](c4ccc(Br)cc4)[C@@H]4C(=O)N(C(C)(C)C)C(=O)[C@@H]4[C@]3(C)C2=O)c1	HIV Env fusion 112 (no result: FN deposition inh)
COc1cccc(S(=O)(=O)N2CC[C@@H]3[C@@H](CO)Nc4ccc(-c5ccccc5OC)cc4[C@@H]32)c1	PAX8 inh HTS 80 (no result: HIV Env fusion)
N#C[C@H]1[C@H](c2ccc(C#Cc3ccccc3F)cc2)[C@H](CO)N1C(=O)C1CCC1	PAX8 inh HTS 87, EWS-Fli inh 66
O=C1N[C@@H](Cc2ccccc2)COC(=O)[C@@H](Cc2ccc(F)cc2)CC/C=C/C[C@@H]1CC(=O)N(CCO)Cc1ccccc1	PAX8 inh HTS 68
O=C(C[C@@H]1CC[C@H]2[C@@H](COC[C@H](O)CN2Cc2ccc3c(c2)OCO3)O1)Nc1ccc(-c2ccccc2)cc1	CFTR F508del cor 9.6
CCC(=O)Nc1ccc2c(c1)C(=O)N(C)[C@H]1CC[C@H](CC(=O)NC3CCCC3)O[C@H]1CO2	HIV Env fusion 57[16.7 µM]
O=C(C[C@H]1C=C[C@@H](NS(=O)(=O)c2ccc(F)cc2)[C@H](CO)O1)NCCN1CCCCC1	none (no result: FN deposition inh)
Cc1cccc(C)c1NC(=O)C1C(c2ccccc2)=Nc2ccccc2N1C(=O)c1cnccn1 (stereo not drawn)	HIV Env fusion 64 (no result: PGC1a acetyl inh)
FC(F)(F)CN1C[C@@H]2C(c3ccccc3)[C@H](C1)N2CC(F)(F)F (stereo partly drawn)	none (no result: PAX8 inh HTS, PGC1a acetyl inh, EWS-Fli inh, HIV Env fusion, CFTR F508del cor)
COC(=O)C[C@@H]1CC[C@@H](NC(=O)Nc2ccc(C(F)(F)F)cc2)[C@H](CO)O1	none
CCc1nnc(N/N=C/c2c(Cl)cccc2Cl)n1N	PGC1a acetyl inh 64 (no result: PAX8 inh HTS, EWS-Fli inh, CFTR F508del cor)
Cc1ccccc1S(=O)(=O)N1C[C@H](O)COC[C@H]2O[C@H](CC(=O)O)CC[C@@H]21	none
C[C@H]1CC=CC[C@@H](c2ccccc2)NC(=O)[C@H](Cc2ccccc2)N(C)C(=O)c2ccccc2O1 (mixture of isomers)	none (no result: PAX8 inh HTS, PGC1a acetyl inh, EWS-Fli inh, HIV Env fusion, CFTR F508del cor)
O=C(c1cc(-c2ccncc2)nc2c(Cl)cccc12)N1CCN(c2ccccc2F)CC1	EWS-Fli inh inconclusive, CFTR F508del cor 14 (no result: PGC1a acetyl inh, HIV Env fusion)
O=S(=O)(Cc1ccccc1)NCC[C@@H]1CC[C@@H](NS(=O)(=O)c2ccc(F)cc2)[C@H](CO)O1	none (no result: PAX8 inh HTS, EWS-Fli inh, HIV Env fusion)
COc1ccc2c3c(n(C)c2c1)[C@H](CO)N(C(=O)C1CCC1)CC31CN(C)C1	none (no result: PAX8 inh HTS, HIV Env fusion, FN deposition inh)
CCCCCCCCN1C(=O)[C@@H](CC(=O)NCc2ccc(OC)c(OC)c2)C[C@@]2(C(=O)OC)C1=C[C@H](C(C)(C)C)O[C@@H]2C	HIV Env fusion 70 (no result: PGC1a acetyl inh)
O=C(CCNS(=O)(=O)c1ccccc1)N1CCCCCCC1	HIV Env fusion 66 (no result: PGC1a acetyl inh)
CC(=O)Nc1ccc(S(=O)(=O)Nc2cccc(-c3nc4cc(C)ccc4o3)c2)cc1	CFTR F508del cor 11
C[C@@H]1CCCCO[C@H](CN(C)Cc2ccc(C(F)(F)F)cc2)[C@H](C)CN([C@H](C)CO)C(=O)c2cc(NC(=O)Nc3ccc4c(c3)OCO4)ccc2O1	PAX8 inh HTS 67 (no result: FN deposition inh)
COc1ccc(NC(=O)Nc2ccc3c(c2)C(=O)N([C@H](C)CO)C[C@H](C)[C@@H](CN(C)Cc2ccc(Cl)c(Cl)c2)OCCCC[C@@H](C)O3)cc1	PAX8 inh HTS 74.3!
C[C@H]1CN([C@@H](C)CO)C(=O)c2c(c3ccccc3n2C)-c2ccccc2CO[C@@H]1CN(C)Cc1ccc(Oc2ccccc2)cc1	none (no result: PGC1a acetyl inh, HIV Env fusion)
O=C(C1CCCC1)N1CC2(C1)[C@@H](c1ccccc1)[C@H](CO)N2C(=O)CC1CC1	none (no result: PAX8 inh HTS, PGC1a acetyl inh, HIV Env fusion)
FC(F)(F)c1nc(-c2cccs2)ncc1-c1nnnn1-c1ccc(Cl)cc1	HIV Env fusion 70 (no result: PAX8 inh HTS, PGC1a acetyl inh, EWS-Fli inh, FN deposition inh, CFTR F508del cor)
C[C@@H]1CCCCO[C@H](CN(C)S(=O)(=O)c2ccc(Cl)cc2)[C@H](C)CN([C@@H](C)CO)C(=O)c2cc(NC(=O)NC3CCCCC3)ccc2O1	PAX8 inh HTS 63 (no result: FN deposition inh)
